Compounds with a hit are over-represented: about 4.7% of the library has one in this group of screens.
MrgX1 antagonist – blocks BAM8-22 activation of human MrgX1 receptor. 310,000 tested, 1.3% active. B-score at 10 µM. MRGX1-HEK293 calcium flux, Fluo-4, BAM8-22 antagonism; hits give low values;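 active = calcium-response B-score plate-corrected more than 3 library SD below zero, starting fluorescence within 5 deviations, no agonist response on first addition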;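 note: peak minus trough fluorescence over baseline after final BAM8-22 challenge near maximal dose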
MrgX1 ag – human MrgX1 receptor agonism, primary screen; Q96LB2; MrgX1-HEK293 cells, Fluo-4 calcium fluorescence, agonist mode; hits give high values; B-score at 10 µM; 310,000 tested, 0.44% active; AID 588627;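 active = calcium response B-score plate-corrected fluorescence ratio at least 3 library SD, with starting fluorescence B-score inside 5 SD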
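Test system: HEK293 cells stably expressing human MrgX1 receptor; Input: fifteen thousand cells per well; Dosing: compound delivered in addition one of three; Schedule: overnight seeding, then 1 h dark dye loading; Technique: Fluo-4 NW calcium fluorescence; Measure: B-scored fluorescence response ratio; Controls: positive and negative controls per plate.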
RGS4 pot – RGS4 potentiation or activation; HEK293 M3R/inducible RGS4, carbachol calcium flux Fluo4; hits give low values; B-score at 10 µM; 310,000 tested, 0.92% active; AID 463111;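 active = B-score of the integrated calcium signal more than 4 SD below the library mean, with starting fluorescence not abnormally high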;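 note: negative B-score means reduced calcium response which marks RGS4 activation or potentiation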
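System: HEK293 FlpIn-TREx cells, stable M3R, doxycycline-inducible RGS4. Timing: overnight RGS4 induction, 30 min dye load 37 °C, 20 min compound RT. Also added: carbachol, ECmax concentration. Measured by: Fluo4 fluorescence kinetic imaging of calcium. Evaluation: integrated calcium ratio converted to B score.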
RGS4 block – human RGS4 inhibition | B-score at 10 µM | 310,000 tested, 0.45% active | HEK293 M3R/RGS4 inducible, Fluo-4 calcium flux; hits give high values; triggered by carbachol at its EC20;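 active = B-score, a plate-corrected calcium signal, over three deviations above library mean, with baseline fluorescence within five deviations of library mean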;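 note: RGS4 expression induced by doxycycline in cells with stable M3 receptor; B-score is computed from the integrated fluorescence ratio over baseline after carbachol; higher B-score means a larger calcium signal and so more RGS4 inhibition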
MrgX1 PAM – allosterically activates human MrgX1 receptor signaling; Q96LB2; MrgX1-HEK293, Fluo-4 calcium flux, FDSS; hits give high values; B-score at 10 µM; 310,000 tested, 0.63% active; AID 588675;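 active = plate-corrected calcium response at least 3 library SD above typical, normal starting fluorescence, not activating the receptor alone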;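 note: compound read alongside a low EC10 to EC30 dose of BAM8-22 agonist; peak minus trough fluorescence over baseline measured at the second addition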
Cl transport mod – modulates chloride dependent transport by human KCC2. KCC2 cells, thallium flux FluoZin-2 fluorescence. B-score of Tl+ flux slope (higher = more flux/activation; lower = inhibition) at 10 µM. 190,000 tested, 2.2% active;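 active = thallium flux slope and its plate-corrected score both differing from the plate sample mean at a set confidence after two filtering rounds, in either direction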;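 note: slope of fluorescence scaled to starting intensity during 10 to 20 s after thallium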
Target sequence (Q9H2X9 whole entry, looked up): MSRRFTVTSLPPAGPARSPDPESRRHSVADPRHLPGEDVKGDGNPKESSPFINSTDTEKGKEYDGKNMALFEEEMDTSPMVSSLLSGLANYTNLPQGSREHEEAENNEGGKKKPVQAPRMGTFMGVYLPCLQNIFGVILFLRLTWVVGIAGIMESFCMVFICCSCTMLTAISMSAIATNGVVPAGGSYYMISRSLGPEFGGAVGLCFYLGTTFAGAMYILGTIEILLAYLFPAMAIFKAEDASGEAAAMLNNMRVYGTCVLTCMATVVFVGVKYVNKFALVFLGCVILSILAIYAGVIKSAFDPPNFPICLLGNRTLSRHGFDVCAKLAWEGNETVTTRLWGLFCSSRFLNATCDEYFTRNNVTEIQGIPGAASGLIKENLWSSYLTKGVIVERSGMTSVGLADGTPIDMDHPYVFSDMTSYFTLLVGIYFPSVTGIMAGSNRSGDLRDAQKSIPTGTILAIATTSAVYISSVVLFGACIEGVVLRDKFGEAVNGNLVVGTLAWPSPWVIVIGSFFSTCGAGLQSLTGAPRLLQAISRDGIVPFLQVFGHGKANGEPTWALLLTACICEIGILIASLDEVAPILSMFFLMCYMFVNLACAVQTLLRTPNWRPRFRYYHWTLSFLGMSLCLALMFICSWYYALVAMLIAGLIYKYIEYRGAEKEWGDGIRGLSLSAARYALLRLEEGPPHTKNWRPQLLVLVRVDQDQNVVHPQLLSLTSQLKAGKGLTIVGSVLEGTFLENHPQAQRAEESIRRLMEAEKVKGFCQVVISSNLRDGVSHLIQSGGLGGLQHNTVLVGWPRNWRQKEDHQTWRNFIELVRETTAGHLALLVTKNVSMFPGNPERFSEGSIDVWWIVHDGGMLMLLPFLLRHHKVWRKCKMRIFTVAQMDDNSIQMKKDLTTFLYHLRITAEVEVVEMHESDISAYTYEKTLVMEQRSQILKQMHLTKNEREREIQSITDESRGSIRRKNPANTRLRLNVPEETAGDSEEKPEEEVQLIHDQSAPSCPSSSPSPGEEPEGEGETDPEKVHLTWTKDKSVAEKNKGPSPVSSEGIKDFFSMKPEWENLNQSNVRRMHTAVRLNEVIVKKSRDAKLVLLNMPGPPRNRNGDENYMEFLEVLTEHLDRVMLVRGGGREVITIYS
Hits are given with their value.

Results for Cc1cccc(CCNCc2cc3ccc(C)cc3[nH]c2=O)c1 ?
MrgX1 antagonist: inactive; MrgX1 ag: inactive; RGS4 pot: inactive; RGS4 block: inactive; MrgX1 PAM: inactive

What do the screens show for `CN1C[C@H](CO)C=C2c3cccc4[nH]cc(c34)C[C@H]21`?
MrgX1 antagonist: inactive; MrgX1 ag: 36; RGS4 pot: inactive; RGS4 block: inactive; MrgX1 PAM: inactive; Cl transport mod: inactive

What do the screens show for `CC[N+](CC)(CC)CCCOC(=O)C(O)(c1ccccc1)C1CCCCC1` (stereo unspecified)?
MrgX1 antagonist: inactive; MrgX1 ag: inactive; RGS4 pot: -8.2; RGS4 block: inactive; MrgX1 PAM: inactive; Cl transport mod: inactive

Results for CCOc1cc2c(cc1OCC)-n1cccc1C(c1cc(C)c(OC)cc1C)NC2 (stereo unspecified) ?
MrgX1 antagonist: -4.9; MrgX1 ag: inactive; RGS4 pot: inactive; RGS4 block: inactive; MrgX1 PAM: inactive

What do the screens show for `CC(=Nc1ccccc1N)c1c(O)n(C)c(=O)n(C)c1=O`?
MrgX1 antagonist: inactive; MrgX1 ag: inactive; RGS4 pot: inactive; RGS4 block: inactive; MrgX1 PAM: inactive

What do the screens show for `N#CC(C#N)=Cc1ccc(N2CCOCC2)cc1`?
MrgX1 antagonist: inactive; MrgX1 ag: inactive; RGS4 pot: inactive; RGS4 block: inactive; MrgX1 PAM: inactive; Cl transport mod: inactive

What do the screens show for `c1ccc2c(CNC3CCCCC3)c[nH]c2c1`?
MrgX1 antagonist: inactive; MrgX1 ag: inactive; RGS4 pot: inactive; RGS4 block: inactive; MrgX1 PAM: inactive; Cl transport mod: -5.1

Results for O=[N+]([O-])c1ccccc1-c1cc(-c2ccccc2)cc(-c2ccccc2)[n+]1Cc1ccccc1Cl ?
MrgX1 antagonist: -7; MrgX1 ag: inactive; RGS4 pot: -10; RGS4 block: inactive; MrgX1 PAM: inactive

Results for NC(N)=N/N=C/c1cn(-c2ccccc2)nc1-c1cccs1 ?
MrgX1 antagonist: inactive; MrgX1 ag: 44; RGS4 pot: inactive; RGS4 block: inactive; MrgX1 PAM: inactive; Cl transport mod: inactive

What do the screens show for `C=C(C)[C@@H]1C2C(=O)O[C@H]1[C@H]1OC(=O)[C@@]34OC3C[C@]2(O)[C@@]14C` (stereo partly specified)?
MrgX1 antagonist: -6.4; MrgX1 ag: inactive; MrgX1 PAM: inactive

Results for CN(C)C=C1C(=O)N(C2CCCCC2)C(=O)N(C2CCCCC2)C1=O ?
MrgX1 antagonist: inactive; MrgX1 ag: 52; RGS4 pot: inactive; RGS4 block: inactive; MrgX1 PAM: inactive; Cl transport mod: inactive

What do the screens show for `N#CC(C#N)=Cc1cccnc1`?
MrgX1 antagonist: -4.6; MrgX1 ag: inactive; RGS4 pot: inactive; RGS4 block: inactive; MrgX1 PAM: inactive; Cl transport mod: inactive

What do the screens show for `[N-]=[N+]=NCCN1CCC(O)CCC1=O` (stereo unspecified)?
MrgX1 antagonist: inactive; MrgX1 ag: inactive; RGS4 pot: inactive; RGS4 block: inactive; MrgX1 PAM: inactive

Results for O=c1[nH]c(=O)n(C2CCCCC2)c(O)c1/C=C/C=Nc1ccccc1 ?
MrgX1 antagonist: -5; MrgX1 ag: inactive; RGS4 pot: inactive; RGS4 block: inactive; MrgX1 PAM: inactive; Cl transport mod: inactive

Results for CCOc1cc2c(cc1OCC)-n1cccc1C(c1ccc(C)cc1C)NC2 (stereo unspecified) ?
MrgX1 antagonist: inactive; MrgX1 ag: inactive; RGS4 pot: inactive; RGS4 block: inactive; MrgX1 PAM: inactive

How did O=C(CCCc1ccccc1)NCCc1cnc[nH]1 do in these assays?
MrgX1 antagonist: inactive; MrgX1 ag: inactive; RGS4 pot: inactive; RGS4 block: inactive; MrgX1 PAM: inactive

Results for CN=C1CN(O)C(c2ccccc2)=c2cc(Cl)ccc2=N1 ?
MrgX1 antagonist: inactive; MrgX1 ag: inactive; RGS4 pot: inactive; RGS4 block: inactive; MrgX1 PAM: 9.6

What do the screens show for `Cc1cccc(NP(=O)(Oc2ccccc2F)Oc2ccccc2F)c1`?
MrgX1 antagonist: inactive; MrgX1 ag: inactive; RGS4 pot: -7.8; RGS4 block: inactive; MrgX1 PAM: inactive; Cl transport mod: inactive

What do the screens show for `O=C1NC(=O)C(CCc2ccncc2)(CCc2ccncc2)C(=O)N1Cc1ccccc1`?
MrgX1 antagonist: inactive; MrgX1 ag: inactive; RGS4 pot: inactive; RGS4 block: inactive; MrgX1 PAM: inactive; Cl transport mod: inactive

How did O=C(Cc1ccccc1)N1CCN(Cc2ccc(F)cc2)CC1 do in these assays?
MrgX1 antagonist: inactive; MrgX1 ag: inactive; RGS4 pot: inactive; RGS4 block: inactive; MrgX1 PAM: inactive

How did O=C1NC(=S)N(c2ccccc2)C(=O)C1C(c1ccncc1)C1C(=O)NC(=S)N(c2ccccc2)C1=O (stereo unspecified) do in these assays?
MrgX1 antagonist: -7.6; MrgX1 ag: inactive; RGS4 pot: inactive; RGS4 block: inactive; MrgX1 PAM: inactive; Cl transport mod: inactive

How did CCCCC/C(=N\O)c1c[nH]c2ccccc12 do in these assays?
MrgX1 antagonist: -6.6; MrgX1 ag: inactive; RGS4 pot: inactive; RGS4 block: inactive; MrgX1 PAM: inactive; Cl transport mod: inactive

How did O=P(Nc1cccc(F)c1)(Oc1ccccc1F)Oc1ccccc1F do in these assays?
MrgX1 antagonist: inactive; MrgX1 ag: inactive; RGS4 pot: -8.2; RGS4 block: inactive; MrgX1 PAM: inactive; Cl transport mod: inactive

What do the screens show for `C[N+](C)(N)CCOC(=O)C(O)(c1ccccc1)C1CCCCC1` (stereo unspecified)?
MrgX1 antagonist: inactive; MrgX1 ag: inactive; RGS4 pot: -8.2; RGS4 block: inactive; MrgX1 PAM: inactive

How did CC1=C2[C@H]3OC(=O)[C@@H](C)[C@@H]3CC[C@@]2(C)C=CC1=O do in these assays?
MrgX1 antagonist: inactive; MrgX1 ag: inactive; MrgX1 PAM: inactive

Results for Clc1ccccc1C1=NCc2nncn2-c2sc(Br)cc21 ?
MrgX1 antagonist: inactive; MrgX1 ag: inactive; RGS4 pot: inactive; RGS4 block: inactive; MrgX1 PAM: inactive

Results for COc1ccc(Cn2c(O)c(C=NCCN3CCOCC3)c(=O)[nH]c2=O)cc1 ?
MrgX1 antagonist: inactive; MrgX1 ag: inactive; RGS4 pot: inactive; RGS4 block: inactive; MrgX1 PAM: inactive; Cl transport mod: 9.1

Results for OC(c1ccccc1)(c1ccccc1)C1CN2CCC1CC2 (stereo unspecified) ?
MrgX1 antagonist: inactive; MrgX1 ag: inactive; RGS4 pot: -7.5; RGS4 block: inactive; MrgX1 PAM: inactive; Cl transport mod: inactive

How did Cc1ccc(NP(=O)(Oc2ccccc2F)Oc2ccccc2F)cc1C do in these assays?
MrgX1 antagonist: inactive; MrgX1 ag: inactive; RGS4 pot: inactive; RGS4 block: inactive; MrgX1 PAM: inactive; Cl transport mod: inactive

Results for O=c1[nH]c(=S)n(-c2ccccc2F)c(O)c1C=NCCN1CCNCC1 ?
MrgX1 antagonist: inactive; MrgX1 ag: inactive; RGS4 pot: inactive; RGS4 block: inactive; MrgX1 PAM: inactive

High-throughput results as filed in PubChem.
